“And” between values parts separate entries of the source, which are not always exact repeats. Equal values may be shown once. Read-outs that look alike come from different tables or passages of the source.
How the values were obtained:
[1] = Mass balance study, single oral dose of [14C]-pexidartinib 400 mg; format: in vivo, human; conditions: for Percent of Radioactive Dose, feces: pooled feces
How it was run: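 Eight healthy men, 19–55 y, BMI 19–32 kg/m2. Single oral 400 mg (150 μCi) 14C suspension with ~50 mL water after ≥8 h fast, fasting ≥4 h after dosing. Confined ≥168 h; urine and feces collected up to 240 h. Total radioactivity by scintillation counting. Parent in plasma by validated LC-MS/MS. Radio-LC-MS profiling of metabolites. Noncompartmental PK.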

[2] = format: in vivo, human; conditions: for half-life / Cmax: human, plasma; for half-life: oral; for Cmax: po; for dose-normalized AUCinf, geometric LS mean / dose-normalized AUClast, geometric LS mean / dose-normalized Cmax, geometric LS mean: ANOVA
How it was run: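 Healthy adults of both sexes, 18–60 y, BMI 18–30 kg/m2. Randomized three-period crossover (sequences ABC/BCA/CAB), with a single fasted oral dose and 240 mL water on day 1 of each period and a 10-day washout. Plasma sampled 0.5–144 h postdose and analysed by validated LC-MS/MS. Noncompartmental PK. Mixed-effects ANOVA on dose-normalized ln Cmax/AUC versus the 400 mg reference. Power model: 90% CI of slope against the 80–120% interval.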

rCYP3A4 = rCYP3A4 (Homo sapiens, UniProt P08684); test: In vitro metabolic enzyme identification, recombinant human CYP incubation; format: in vitro ADME; conditions: 1 μM pexidartinib, NADPH, 37°C, 30 minutes
How it was run: (§1)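 1 μM test compound incubated with a panel of recombinant human CYPs (1A2, 2B6, 2C8, 2C9, 2C19, 2D6, 3A4, 3A5) plus NADPH at 37°C for 30 minutes. Parent loss measured by LC-MS/MS.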

rCYP3A5 = rCYP3A5 (Homo sapiens, UniProt P20815); test: as above; format: in vitro ADME; conditions: 1 μM pexidartinib, NADPH, 37°C, 30 minutes
How it was run: as §1

cytochrome P450 (CYP) 3A = conditions: previous pharmacokinetic analyses ref 4; cited from earlier work
CYP2C9 = conditions: previous pharmacokinetic analyses ref 4; cited from earlier work
[3] = following oral administration; background statement, no reference given; cited from earlier work
[4] = male, human, plasma, po, 400 mg
[5] = single oral [14C]-pexidartinib 400 mg
[6] = single oral [14C]-pexidartinib 400 mg, N = 8, median (range)
[7] = across all three dose levels, 90%CI
[8] = dose-proportionality study, 18 subjects
[9] = pexidartinib 200 mg vs 400 mg (400 mg reference)
[10] = pexidartinib 400 mg vs 600 mg (400 mg reference)

Sequence of rCYP3A5 (P20815 whole entry): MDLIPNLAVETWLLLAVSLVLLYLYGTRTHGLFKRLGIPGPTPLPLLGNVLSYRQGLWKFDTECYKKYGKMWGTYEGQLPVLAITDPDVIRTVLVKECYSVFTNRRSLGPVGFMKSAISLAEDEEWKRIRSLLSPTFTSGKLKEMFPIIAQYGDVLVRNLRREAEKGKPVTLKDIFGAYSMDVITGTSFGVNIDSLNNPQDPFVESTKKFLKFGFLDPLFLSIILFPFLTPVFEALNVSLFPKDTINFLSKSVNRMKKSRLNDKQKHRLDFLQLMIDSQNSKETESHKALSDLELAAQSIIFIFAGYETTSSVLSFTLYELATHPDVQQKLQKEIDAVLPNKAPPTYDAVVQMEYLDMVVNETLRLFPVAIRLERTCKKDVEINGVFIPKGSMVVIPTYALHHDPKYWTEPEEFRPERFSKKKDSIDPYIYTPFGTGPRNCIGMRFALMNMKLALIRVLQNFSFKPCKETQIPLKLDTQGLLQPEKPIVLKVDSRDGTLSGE
Sequence of rCYP3A4 (P08684 whole entry): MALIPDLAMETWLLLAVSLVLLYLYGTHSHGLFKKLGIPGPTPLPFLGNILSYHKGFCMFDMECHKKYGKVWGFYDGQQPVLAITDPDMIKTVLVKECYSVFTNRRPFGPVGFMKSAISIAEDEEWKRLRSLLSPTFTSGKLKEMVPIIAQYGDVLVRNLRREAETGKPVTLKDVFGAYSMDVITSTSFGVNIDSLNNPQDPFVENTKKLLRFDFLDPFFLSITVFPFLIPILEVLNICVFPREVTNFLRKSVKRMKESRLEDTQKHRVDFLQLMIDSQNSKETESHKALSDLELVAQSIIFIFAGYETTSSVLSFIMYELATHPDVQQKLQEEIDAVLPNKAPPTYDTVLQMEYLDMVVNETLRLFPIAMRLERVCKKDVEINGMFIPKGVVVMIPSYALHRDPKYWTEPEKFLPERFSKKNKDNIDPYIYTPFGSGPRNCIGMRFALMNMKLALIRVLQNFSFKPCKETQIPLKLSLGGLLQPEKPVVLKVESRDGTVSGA

FC(F)(F)c1ccc(CNc2ccc(Cc3c[nH]c4ncc(Cl)cc34)cn2)cn1 [Pexidartinib]
time of peak pexidartinib and total radioactivity ([1]; after the oral dose, pexidartinib and total radioactivity together): 1.75 to 2.0 h
severity of TEAEs ([1]; all events, mass balance study): mild (grade 1)
oral bioavailability ([1]; inferred from 44% of dose excreted unchanged in feces): moderate
Cmax [1, 4]: 2920 ng/mL
Tmax [1, 4]: 1.75 h
half-life [1, 4]: 28.7 h
AUC(0-t) ([1]; male, human, plasma, po, 400 mg, AUClast, pexidartinib in plasma, single oral [14C]-pexidartinib 400 mg, N = 8, mean (CV%)): 60400 ng·h/mL
TEAE deemed by the investigator to be related to pexidartinib treatment ([1]; mass balance study): Diarrhea
TEAE leading to death, serious adverse event, or discontinuation ([1]; mass balance study, 8 subjects): No subject
number of TEAEs ([1]; mass balance study, 8 subjects): four
administered radioactivity recovered in the feces ([1]; over 240 hours, single oral [14C]-pexidartinib 400 mg): 64.8%
administered radioactivity recovered in the urine ([1]; over 240 hours, single oral [14C]-pexidartinib 400 mg, listed as [^14C]‐pexidartinib): 27.4%
administered radioactivity recovered in the urine ([1]; over 240 hours, single oral [14C]-pexidartinib 400 mg, listed as pexidartinib): > 20%
share of total radioactivity in the plasma ([1]; plasma, single oral [14C]-pexidartinib 400 mg): 34.9%
Percent of Radioactive Dose, feces [1, 5]: 44%
Percent of Radioactive Dose, feces ([1]; single oral [14C]-pexidartinib 400 mg, listed as pexidartinib): 44.0%
Percent of Radioactive Dose, urine ([1]; pooled urine, single oral [14C]-pexidartinib 400 mg): no detectable
AUC0-24 of total plasma radioactivity relative to plasma pexidartinib [1, 5]: approximately 2 fold
AUClast of total radioactivity in plasma relative to pexidartinib in plasma [1, 5]: 3 fold
Cmax of total plasma radioactivity relative to plasma pexidartinib [1, 5]: approximately 2 fold
Tmax, total radioactivity in plasma [1, 6]: 2.0 (1.5, 3.0) h
Tmax, total radioactivity in whole blood [1, 6]: 2.0 (1.5, 3.0) h
dose proportionality by power model ([2]; 200-600 mg, 90%CIs overlapped the 0.80-1.20 acceptance interval): inconclusive
slope estimate for AUClast versus dose (power model) [2, 7]: 0.85 (90%CI 0.77, 0.92)
slope estimate for Cmax versus dose (power model) [2, 7]: 0.83 (90%CI 0.74, 0.91) and 0.83 (90%CI, 0.74, 0.91)
severity of TEAEs ([2]; all TEAEs, dose-proportionality study): grade 1
TEAE leading to death, serious adverse event, or discontinuation [2, 8]: No subject
subjects who experienced TEAEs [2, 8]: four
half-life [2]: 24.8 to 26.7 h
half-life ([2]; 600 mg): 24.8 h
Cmax ([2]; 200 mg): 2490 ng/mL
Cmax ([2]; 400 mg): 4660 ng/mL
Cmax ([2]; 600 mg): 6030 ng/mL
dose-normalized AUCinf, geometric LS mean ratio (90%CI) [2, 9]: 101.3 (93.5, 109.7) %
dose-normalized AUClast, geometric LS mean ratio (90%CI) [2, 9]: 101.3 (93.5, 109.8) %
dose-normalized Cmax, geometric LS mean ratio (90%CI) [2, 9]: 105.9 (96.8, 115.8) %
dose-normalized AUCinf, geometric LS mean ([2]; pexidartinib 200 mg, n = 18): 209.4 ng·h/mL/mg
dose-normalized AUClast, geometric LS mean ([2]; pexidartinib 200 mg, n = 18): 204.1 ng·h/mL/mg
dose-normalized Cmax, geometric LS mean ([2]; pexidartinib 200 mg, n = 18): 11.7 ng/mL • mg
t1/2, pexidartinib in plasma ([2]; pexidartinib 200 mg, n = 18, mean (SD)): 25.5 (5.2) h
dose-normalized AUCinf, geometric LS mean ratio (90%CI) [2, 10]: 83.7 (77.3, 90.7) %
dose-normalized AUClast, geometric LS mean ratio (90%CI) [2, 10]: 84.1 (77.6, 91.2) %
dose-normalized Cmax, geometric LS mean ratio (90%CI) [2, 10]: 86.3 (79.0, 94.4) %
dose-normalized AUCinf, geometric LS mean ([2]; pexidartinib 400 mg, n = 18): 206.8 ng·h/mL/mg
dose-normalized AUClast, geometric LS mean ([2]; pexidartinib 400 mg, n = 18): 201.4 ng·h/mL/mg
dose-normalized Cmax, geometric LS mean ([2]; pexidartinib 400 mg, n = 18): 11.0 ng/mL • mg
dose-normalized AUCinf, geometric LS mean ([2]; pexidartinib 600 mg, n = 18): 173.2 ng·h/mL/mg
dose-normalized AUClast, geometric LS mean ([2]; pexidartinib 600 mg, n = 18): 169.4 ng·h/mL/mg
dose-normalized Cmax, geometric LS mean ([2]; pexidartinib 600 mg, n = 18): 9.5 ng/mL • mg
substrate loss (rCYP3A4): 100 % loss
substrate loss (rCYP3A5): 100 % loss
effect on CYP3A (cytochrome P450 (CYP) 3A): moderate inducer
effect on CYP2C9 (CYP2C9): weak inhibitor
time of maximum plasma concentrations [3]: approximately 2.5 hours

— article PMC10099993 (Clinical Pharmacology in Drug Development, 2022)
